According to ChEMBL document CHEMBL1155327, “2,4-Diamino-quinazolines as inhibitors of beta-catenin/Tcf-4 pathway: Potential treatment for colorectal cancer” (Bioorg Med Chem Lett, 2009):
pIC50: −log10 of the molar value. Values after ≈ are worked out from the molar mass of the structure shown.

Assays:
[1] = target: Catenin beta-1 (Homo sapiens) (UniProt P35222); assay: Inhibition of Beta-catenin/Tcf-4 pathway in human Tcf22C11 cell assessed as inhibition of reporter activity by cell-based reporter assay
[2] = target: Catenin beta-1 (Homo sapiens) (UniProt P35222); assay: Inhibition of Beta-catenin/Tcf-4 pathway in human Tcf 33.13 cell assessed as inhibition of reporter activity by cell-based reporter assay
[3] = Cytotoxicity against human SV5A8 cells; assay type: functional, cell-based
Procedure, shortened: (§1)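 Reporter cell lines 22C11 and 33.13 with control line 5A8; IC50 from means of at least two experiments; toxicity flagged as the minimal dose where cell killing appeared by Renilla luciferase signal.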

[4] = Inhibition of […]/Tcf-4 pathway in human Tcf 33.13 cell assessed as inhibition of reporter activity by cell-based reporter assay; assay type: functional
Procedure, shortened: as §1

[5] = Inhibition of […]/Tcf-4 pathway in human Tcf22C11 cell assessed as inhibition of reporter activity by cell-based reporter assay; assay type: functional
Procedure, shortened: as §1

[6] = Ratio of Drug level in tumor to mouse plasma at 50 mg/kg, po
Procedure, shortened: (§2)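 Tumour-bearing nude mice (n = 4) given one oral dose (50 or 200 mg/kg); plasma and tumour drug concentrations (ng/mL) measured 8 h after dosing; tumour/plasma ratio calculated from these.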

[7] = Drug level in tumor of nude mouse bearing HT29 or HCT116 cells at 50 mg/kg, po after 8 hrs; assay type: ADME, organism-based, Neoplasm, HCT-116; parameters: dose 50 mg/kg, route oral; conditions: read-out: Ct
Procedure, shortened: as §2

[8] = Plasma concentration in nude mouse at 50 mg/kg, po after 8 hrs; assay type: ADME, organism-based; parameters: dose 50 mg/kg, route oral
Procedure, shortened: as §2

[9] = Oral bioavailability in mouse at 25 mg/kg; assay type: ADME, organism-based; conditions: in vivo
Procedure, shortened: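 Female nude mice dosed orally at 25 mg/kg; oral bioavailability (%) determined from pharmacokinetic study.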

[10] = Aqueous solubility at pH 7.4; assay type: physicochemical
Procedure, shortened: (§3)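 Water solubility measured in µg/mL at pH 7.4 and at pH 3.0.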

HT-29 = assay: Antitumor activity against human HT-29 cells xenografted in nude mouse assessed as tumor growth inhibition at 200 mg/kg, po after 17 days; assay type: functional; conditions: HT-29, 408 h, read-out: TGI
Procedure, shortened: (§4)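 Nude mice carrying subcutaneous HT29 or HCT116 tumours; oral dosing at 25, 50, 100 or 200 mg/kg once daily for 17 days; tumour volume measured; growth inhibition assessed at end of treatment.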

HCT-116 = assay: Antitumor activity against human HCT116 cells xenografted in nude mouse assessed as tumor growth inhibition at 200 mg/kg, po after 17 days; assay type: functional; conditions: HCT-116, 408 h, read-out: TGI
Procedure, shortened: as §4

[11] = Aqueous solubility at pH 3; assay type: physicochemical
Procedure, shortened: as §3

[12] = Drug level in tumor of nude mouse bearing HT29 or HCT116 tumor at 200 mg/kg, po after 8 hrs; assay type: ADME, organism-based, Neoplasm; parameters: dose 200 mg/kg, route oral; conditions: read-out: Ct
Procedure, shortened: as §2

[13] = Ratio of Drug level in tumor to mouse plasma at 200 mg/kg, po
Procedure, shortened: as §2

[14] = Plasma concentration in mouse at 200 mg/kg, po after 8 hrs; assay type: ADME, organism-based; parameters: dose 200 mg/kg, route oral
Procedure, shortened: as §2

Structure (SMILES)	pIC50 [1]	pIC50 [2]	pIC50 [3]	also measured
Cc1ccc2c(NCc3ccc(NC(=O)C4CCN(Cc5ccccc5)CC4)cc3)nc(N3CCC(N4CCCC4)CC3)nc2c1	6.02	6.07	< 5.09	–
Cc1ccc2c(NCc3ccc(NC(=O)C4CCN(Cc5ncc[nH]5)CC4)cc3)nc(N(C)C)nc2c1	< 4.70	< 4.70	< 4.70	–
Cc1ccc2c(NCc3ccc(NC(=O)C4CCN(C)CC4)cc3)nc(N(C)C)nc2c1	5.72	5.78	< 4.76	–
COc1ccc(CN2CCC(C(=O)Nc3ccc(CNc4nc(N(C)C)nc5cc(C)ccc45)cc3)CC2)cc1	6.28	6.35	< 5.21	–
Cc1ccc2c(NCc3ccc(NC(=O)C4CCN(Cc5ccc(Cl)cn5)CC4)cc3)nc(N(C)C)nc2c1	–	–	< 5.27	pIC50 [4]: 6.39; pIC50 [5]: 6.24
Cc1ccc2c(NCc3ccc(NC(=O)C4CCN(Cc5ccc(Cl)cc5)CC4)cc3)nc(N(C)C)nc2c1	6.41	6.49	< 5.50	–
Cc1ccc2c(NCc3ccc(NC(=O)C4CCN(C5CCCCC5)CC4)cc3)nc(N(C)C)nc2c1	6.12	6.09	< 5.08	–
Cc1ccc2c(NCc3ccc(NC(=O)C4CCN(Cc5ccc(F)cc5)CC4)cc3)nc(N(C)C)nc2c1	6.66	6.72	< 5.32	Ratio [6]: 220; concentration at 8 h [7]: 70300 ng/mL; concentration at 8 h [8]: 440 ng/mL; bioavailability [9]: 46%
Cc1ccc2c(NCc3ccc(NC(=O)C4CCN(CC(C)C)CC4)cc3)nc(N(C)C)nc2c1	6.19	6.02	< 4.98	–
Cc1ccc2c(NCc3ccc(NC(=O)C4CCN(Cc5cccc(F)c5)CC4)cc3)nc(N(C)C)nc2c1	6.48	6.46	< 5.38	–
CCCCN1CCC(C(=O)Nc2ccc(CNc3nc(N(C)C)nc4cc(C)ccc34)cc2)CC1	5.83	5.93	< 4.98	–
Cc1ccc2c(NCc3ccc(NC(=O)C4CCN(Cc5ccc(F)cc5Cl)CC4)cc3)nc(N(C)C)nc2c1	6.28	6.68	< 5.23	–
Cc1ccc(CN2CCC(C(=O)Nc3ccc(CNc4nc(N(C)C)nc5cc(C)ccc45)cc3)CC2)cc1	6.33	6.30	< 5.38	–
CNc1nc(NCc2ccc(-c3ccccc3C(=O)OC)cc2)c2ccccc2n1	6.22	–	–	–
Cc1ccc2c(NCc3ccc(NC(=O)C4CCN(C(=O)OC(C)(C)C)CC4)cc3)nc(N(C)C)nc2c1	6.12	6.07	< 5.32	–
Cc1ccc2c(NCc3ccc(NC(=O)C4CCN(Cc5ccco5)CC4)cc3)nc(N(C)C)nc2c1	5.74	5.71	< 4.70	–
Cc1ccc2c(NCc3ccc(NC(=O)C4CCN(Cc5ccncc5)CC4)cc3)nc(N(C)C)nc2c1	–	–	< 5.09	pIC50 [4]: 6.05; pIC50 [5]: 5.93

More lines, main results first:

pIC50 [1]	pIC50 [2]	Structure (SMILES)	pIC50 [3]	also measured
6.18	6.10	Cc1ccc2c(NCc3ccc(NC(=O)C4CCN(Cc5ccccc5)CC4)cc3)nc(N3CCCC3)nc2c1	< 5.11	–
6.00	6.10	Cc1ccc2c(NCc3ccc(NC(=O)C4CCN(Cc5ccccc5)CC4)cc3)nc(N3CCC3)nc2c1	< 5.07	–
5.86	5.95	CCNc1nc(NCc2ccc(NC(=O)C3CCN(Cc4ccccc4)CC3)cc2)c2ccc(C)cc2n1	< 5.67	–
6.13	6.12	Cc1ccc2c(NCc3ccc(NC(=O)C4CCN(Cc5ccccc5)CC4)cc3)nc(N(C)C)nc2c1	< 5.15	solubility [10]: 43 µg/mL (≈ 84.5 µM); inhibition in vivo at 200 mg/kg (HT-29): 20%; inhibition in vivo at 200 mg/kg (HCT-116): 20%; solubility [11]: > 100 µg/mL; concentration at 8 h [12]: 90700 ng/mL; bioavailability [9]: 41%; Ratio [13]: 40; concentration at 8 h [14]: 2970 ng/mL
5.80	5.88	Cc1ccc2c(NCc3ccc(NC(=O)C4CCN(Cc5ccccc5)CC4)cc3)nc(N3CCN(C)CC3)nc2c1	< 4.75	–
5.72	5.84	Cc1ccc2c(NCc3ccc(NC(=O)C4CCN(Cc5ccccc5)CC4)cc3)nc(N3CCN[C@@H](C)C3)nc2c1	< 5.05	–
5.90	5.95	CCN1CCN(c2nc(NCc3ccc(NC(=O)C4CCN(Cc5ccccc5)CC4)cc3)c3ccc(C)cc3n2)CC1	< 4.89	–
5.98	6.02	Cc1ccc2c(NCc3ccc(NC(=O)C4CCN(Cc5ccccc5)CC4)cc3)nc(N3CCCCCC3)nc2c1	< 5.16	–
5.85	5.88	Cc1ccc2c(NCc3ccc(NC(=O)C4CCN(Cc5ccccc5)CC4)cc3)nc(N(C)CCCN(C)C)nc2c1	< 5.06	–
5.64	5.67	Cc1ccc2c(NCc3ccc(NC(=O)C4CCN(Cc5ccccc5)CC4)cc3)nc(N3CCNC(CCO)C3)nc2c1 (configuration not stated)	< 5.07	–
5.65	5.84	Cc1ccc2c(NCc3ccc(NC(=O)C4CCN(Cc5ccccc5)CC4)cc3)nc(N(C)CCN(C)C)nc2c1	< 5.05	–
6.28	6.49	Cc1ccc2c(NCc3ccc(NC(=O)C4CCN(Cc5ccccc5F)CC4)cc3)nc(N(C)C)nc2c1	< 5.18	–
